Results taken from ChEMBL document CHEMBL3124772, “Design, synthesis, and evaluation of conformationally restricted acetanilides as potent and selective β3 adrenergic receptor agonists for the treatment of overactive bladder” (J Med Chem, 2014).

How the values were obtained:
[1] = target: Beta-1 adrenergic receptor (Homo sapiens, UniProt P08588); experiment: Displacement of [125I]-cyanopindolol from recombinant human beta-1 adrenergic receptor expressed in CHO cell membranes after 1 hr by scintillation counting analysis
[2] = target: T1, Beta-3 adrenergic receptor (Homo sapiens, UniProt P13945); experiment: Agonist activity at human beta-3 adrenergic receptor expressed in CHO cells assessed as increase in intracellular cAMP accumulation after 30 mins by time-resolved fluorescence assay; type: functional, cell-based
In short: (§1)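 CHO cells stably transfected with cloned β3-AR, harvested after 3 days subculture with enzyme-free dissociation, 6000 cells in HBSS with 5 mM HEPES, 0.1% BSA and 0.6 mM IBMX. Ligand at 10⁻¹⁰ to 10⁻⁵ M final, 30 min room temperature with labeled cAMP antibody; LANCE TR-FRET read after 1 h detection, cAMP from standard curve.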
Target sequence in this assay (P13945 whole entry): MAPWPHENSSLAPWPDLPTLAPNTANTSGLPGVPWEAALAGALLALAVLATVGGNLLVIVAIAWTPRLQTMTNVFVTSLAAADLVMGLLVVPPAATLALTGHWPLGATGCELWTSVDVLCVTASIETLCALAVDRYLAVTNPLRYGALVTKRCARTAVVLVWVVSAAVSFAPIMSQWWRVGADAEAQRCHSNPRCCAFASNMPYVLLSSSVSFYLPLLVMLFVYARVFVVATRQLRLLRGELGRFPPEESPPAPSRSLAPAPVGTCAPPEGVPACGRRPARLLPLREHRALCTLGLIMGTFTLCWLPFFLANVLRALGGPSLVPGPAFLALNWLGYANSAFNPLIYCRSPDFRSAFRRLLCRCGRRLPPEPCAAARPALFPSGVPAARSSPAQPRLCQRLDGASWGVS

[3] = target: T1, Beta-3 adrenergic receptor; experiment: Agonist activity at human beta-3 adrenergic receptor expressed in CHO cells assessed as increase in intracellular cAMP accumulation at 10^-10 to 10^-5 M after 30 mins by time-resolved fluorescence assay relative to R-(-)isoproterenol; type: functional, cell-based; in short: as §1
Target sequence in this assay (P13945 whole entry, looked up): as the sequence (P13945 whole entry) above

[4] = target: Beta-2 adrenergic receptor (Homo sapiens, UniProt P07550); experiment: Displacement of [125I]-cyanopindolol from recombinant human beta-2 adrenergic receptor expressed in CHO cell membranes after 1 hr by scintillation counting analysis
[5] = target: Voltage-gated inwardly rectifying potassium channel KCNH2 (Homo sapiens, UniProt Q12809); experiment: Inhibition of human ERG
[6] = Oral bioavailability in Sprague-Dawley rat at 2 mg/kg; type: ADME, organism-based; details: in vivo
[7] = Plasma clearance in Sprague-Dawley rat at 1 mg/kg, iv and 2 mg/kg, po; type: ADME, organism-based
[8] = Apparent permeability in MDCK2 cells; type: ADME, cell-based, Canis lupus familiaris, MDCK-II; details: dog, MDCK
[9] = Intrinsic clearance in rat liver microsomes; type: ADME; details: read-out: CLH
[10] = Half life in Sprague-Dawley rat at 1 mg/kg, iv and 2 mg/kg, po; type: ADME, organism-based; details: in vivo
[11] = Fraction unbound in Sprague-Dawley rat plasma at 1 mg/kg, iv and 2 mg/kg, po; type: ADME, organism-based; details: Sprague-Dawley, plasma
Cytochrome P450 2D6 = Cytochrome P450 2D6 (Homo sapiens, UniProt P10635); experiment: Inhibition of CYP2D6 in human liver microsomes assessed as dextromethorphan O-demethylation; type: ADME
[12] = target: Sodium channel protein type 5 subunit alpha (Homo sapiens, UniProt Q14524); experiment: Inhibition of human NaV1.5
Cytochrome P450 3A4 = Cytochrome P450 3A4 (Homo sapiens, UniProt P08684); experiment: Inhibition of CYP3A4 in human liver microsomes assessed as testosterone 6beta-hydroxylation; type: ADME
[13] = target: Sodium-dependent serotonin transporter (Homo sapiens, UniProt P31645); experiment: Inhibition of human SERT expressed in HEK293 cells incubated for 30 mins prior to fluorescent substrate addition measured after 30 mins by fluorescent dye uptake assay; type: cell-based
In short: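 HEK293 stably expressing human SERT, 20000 cells/well plated overnight at 37 °C, then in HBSS with 20 mM HEPES and 0.1% BSA. Compound added from 100× DMSO stock, 30 min at 37 °C, then fluorescent transporter substrate for 30 more min. Fluorescence read at 440/520 nm, normalized to DMSO (0%) and 10 μM fluoxetine (100%), four-parameter fit for IC50.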

Cytochrome P450 2C9 = Cytochrome P450 2C9 (Homo sapiens, UniProt P11712); experiment: Inhibition of CYP2C9 in human liver microsomes assessed as diclofenac alpha'-hydroxylation; type: ADME
[14] = target: Voltage-dependent L-type calcium channel subunit alpha-1C (Homo sapiens, UniProt Q13936); experiment: Displacement of [3H]-diltiazem from human CaV1.2

Chain of Beta-2 adrenergic receptor (P07550 whole entry): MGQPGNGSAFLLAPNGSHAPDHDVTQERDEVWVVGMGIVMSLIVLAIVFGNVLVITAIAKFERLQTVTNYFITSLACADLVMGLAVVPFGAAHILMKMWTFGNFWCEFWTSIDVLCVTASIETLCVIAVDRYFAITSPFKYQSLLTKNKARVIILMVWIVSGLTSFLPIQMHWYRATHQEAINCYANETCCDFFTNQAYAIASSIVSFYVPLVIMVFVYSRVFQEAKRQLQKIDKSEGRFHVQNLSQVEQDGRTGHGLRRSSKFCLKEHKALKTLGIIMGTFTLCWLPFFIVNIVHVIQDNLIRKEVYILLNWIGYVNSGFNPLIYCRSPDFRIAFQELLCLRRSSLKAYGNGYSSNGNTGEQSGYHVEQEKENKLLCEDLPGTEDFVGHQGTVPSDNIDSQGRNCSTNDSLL
Chain of Beta-1 adrenergic receptor (P08588 whole entry): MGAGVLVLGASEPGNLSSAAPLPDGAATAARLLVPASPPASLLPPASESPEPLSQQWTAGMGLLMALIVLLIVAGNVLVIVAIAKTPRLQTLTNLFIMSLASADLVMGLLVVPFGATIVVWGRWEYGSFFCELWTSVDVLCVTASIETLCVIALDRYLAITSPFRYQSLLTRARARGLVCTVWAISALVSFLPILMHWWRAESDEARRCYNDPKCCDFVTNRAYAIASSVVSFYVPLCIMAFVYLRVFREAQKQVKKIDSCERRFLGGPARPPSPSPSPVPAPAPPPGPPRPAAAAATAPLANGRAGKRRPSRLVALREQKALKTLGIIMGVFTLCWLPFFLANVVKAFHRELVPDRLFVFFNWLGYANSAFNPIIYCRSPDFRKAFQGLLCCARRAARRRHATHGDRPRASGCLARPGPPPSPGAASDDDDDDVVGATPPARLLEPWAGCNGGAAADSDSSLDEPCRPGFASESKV
Chain of Voltage-gated inwardly rectifying potassium channel KCNH2 (Q12809 whole entry): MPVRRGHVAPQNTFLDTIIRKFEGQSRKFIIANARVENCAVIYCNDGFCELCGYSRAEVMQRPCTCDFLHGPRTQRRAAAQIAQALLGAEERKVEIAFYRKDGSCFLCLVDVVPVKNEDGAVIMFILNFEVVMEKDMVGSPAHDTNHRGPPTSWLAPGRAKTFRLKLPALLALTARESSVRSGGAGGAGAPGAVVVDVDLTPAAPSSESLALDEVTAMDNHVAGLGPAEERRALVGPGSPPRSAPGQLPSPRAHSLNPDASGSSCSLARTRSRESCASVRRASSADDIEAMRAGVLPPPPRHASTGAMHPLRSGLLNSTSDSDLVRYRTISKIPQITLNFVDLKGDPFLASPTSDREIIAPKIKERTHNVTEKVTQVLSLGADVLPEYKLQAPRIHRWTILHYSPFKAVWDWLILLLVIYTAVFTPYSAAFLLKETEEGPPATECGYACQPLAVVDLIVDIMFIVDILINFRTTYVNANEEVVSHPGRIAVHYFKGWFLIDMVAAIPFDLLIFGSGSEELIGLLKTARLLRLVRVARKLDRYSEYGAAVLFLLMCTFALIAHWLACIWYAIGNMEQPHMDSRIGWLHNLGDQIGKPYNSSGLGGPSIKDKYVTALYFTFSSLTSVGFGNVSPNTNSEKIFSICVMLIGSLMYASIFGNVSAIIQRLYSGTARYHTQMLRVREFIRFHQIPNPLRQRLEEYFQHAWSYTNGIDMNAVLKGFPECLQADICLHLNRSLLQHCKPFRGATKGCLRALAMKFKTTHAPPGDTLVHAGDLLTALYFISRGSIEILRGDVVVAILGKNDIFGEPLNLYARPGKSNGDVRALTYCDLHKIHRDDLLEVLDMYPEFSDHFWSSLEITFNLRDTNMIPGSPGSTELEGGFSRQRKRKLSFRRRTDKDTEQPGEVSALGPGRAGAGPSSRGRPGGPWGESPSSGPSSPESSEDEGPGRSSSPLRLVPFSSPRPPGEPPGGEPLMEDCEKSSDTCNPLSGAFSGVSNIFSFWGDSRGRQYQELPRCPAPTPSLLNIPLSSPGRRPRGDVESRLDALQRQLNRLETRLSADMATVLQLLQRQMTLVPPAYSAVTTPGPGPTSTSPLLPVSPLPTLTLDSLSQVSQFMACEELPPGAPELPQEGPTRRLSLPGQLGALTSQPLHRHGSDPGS
Chain of Sodium channel protein type 5 subunit alpha (Q14524 whole entry): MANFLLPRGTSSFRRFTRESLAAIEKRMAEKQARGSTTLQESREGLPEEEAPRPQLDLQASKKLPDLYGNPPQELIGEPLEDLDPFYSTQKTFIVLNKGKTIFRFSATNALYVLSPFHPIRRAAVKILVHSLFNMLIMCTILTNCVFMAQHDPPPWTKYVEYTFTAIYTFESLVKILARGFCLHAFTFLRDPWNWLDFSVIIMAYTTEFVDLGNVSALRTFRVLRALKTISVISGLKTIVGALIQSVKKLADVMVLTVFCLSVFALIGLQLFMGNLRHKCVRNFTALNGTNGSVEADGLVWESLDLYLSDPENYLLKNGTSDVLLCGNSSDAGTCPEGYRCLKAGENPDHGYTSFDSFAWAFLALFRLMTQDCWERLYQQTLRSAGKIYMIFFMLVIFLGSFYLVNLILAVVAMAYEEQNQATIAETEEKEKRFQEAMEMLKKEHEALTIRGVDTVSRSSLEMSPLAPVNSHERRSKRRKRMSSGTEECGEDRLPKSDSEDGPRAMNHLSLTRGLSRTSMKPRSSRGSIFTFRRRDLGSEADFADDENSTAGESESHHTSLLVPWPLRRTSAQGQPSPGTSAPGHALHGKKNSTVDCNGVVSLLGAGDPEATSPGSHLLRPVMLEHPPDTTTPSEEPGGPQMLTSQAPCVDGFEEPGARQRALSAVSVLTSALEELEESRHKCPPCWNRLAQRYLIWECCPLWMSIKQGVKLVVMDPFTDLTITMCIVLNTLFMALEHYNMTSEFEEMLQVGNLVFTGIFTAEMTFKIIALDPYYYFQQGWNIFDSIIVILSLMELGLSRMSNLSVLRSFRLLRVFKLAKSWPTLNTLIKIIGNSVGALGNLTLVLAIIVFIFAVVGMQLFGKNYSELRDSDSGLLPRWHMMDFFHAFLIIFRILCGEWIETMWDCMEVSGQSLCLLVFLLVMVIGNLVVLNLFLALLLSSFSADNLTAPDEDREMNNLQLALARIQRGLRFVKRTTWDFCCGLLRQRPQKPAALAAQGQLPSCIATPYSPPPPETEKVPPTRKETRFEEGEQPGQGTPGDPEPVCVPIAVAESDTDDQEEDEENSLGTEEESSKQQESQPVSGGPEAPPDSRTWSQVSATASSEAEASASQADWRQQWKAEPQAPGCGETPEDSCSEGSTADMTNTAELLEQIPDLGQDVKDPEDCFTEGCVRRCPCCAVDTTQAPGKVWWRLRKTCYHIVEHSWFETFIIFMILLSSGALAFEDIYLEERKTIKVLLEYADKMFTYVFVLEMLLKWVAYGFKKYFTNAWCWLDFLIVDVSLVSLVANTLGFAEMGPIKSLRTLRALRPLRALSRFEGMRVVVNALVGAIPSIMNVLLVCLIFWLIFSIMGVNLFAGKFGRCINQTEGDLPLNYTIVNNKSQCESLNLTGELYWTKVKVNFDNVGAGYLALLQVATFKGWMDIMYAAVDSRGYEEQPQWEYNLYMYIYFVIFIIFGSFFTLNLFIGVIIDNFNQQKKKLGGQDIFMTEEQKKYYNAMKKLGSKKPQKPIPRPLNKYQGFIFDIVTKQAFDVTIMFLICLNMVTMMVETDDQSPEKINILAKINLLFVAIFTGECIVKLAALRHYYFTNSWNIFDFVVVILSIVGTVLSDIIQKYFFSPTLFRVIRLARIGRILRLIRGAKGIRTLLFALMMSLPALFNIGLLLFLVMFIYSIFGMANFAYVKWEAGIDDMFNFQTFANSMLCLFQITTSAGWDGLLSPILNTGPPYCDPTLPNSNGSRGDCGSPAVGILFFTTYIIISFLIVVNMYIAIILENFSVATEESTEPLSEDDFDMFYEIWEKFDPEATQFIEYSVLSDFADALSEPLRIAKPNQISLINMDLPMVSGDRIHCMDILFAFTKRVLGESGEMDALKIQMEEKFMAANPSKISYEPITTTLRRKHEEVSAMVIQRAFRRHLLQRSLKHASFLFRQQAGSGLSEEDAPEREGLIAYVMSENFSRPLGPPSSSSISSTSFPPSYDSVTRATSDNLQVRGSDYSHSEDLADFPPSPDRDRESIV
Chain of Cytochrome P450 2D6 (P10635 whole entry): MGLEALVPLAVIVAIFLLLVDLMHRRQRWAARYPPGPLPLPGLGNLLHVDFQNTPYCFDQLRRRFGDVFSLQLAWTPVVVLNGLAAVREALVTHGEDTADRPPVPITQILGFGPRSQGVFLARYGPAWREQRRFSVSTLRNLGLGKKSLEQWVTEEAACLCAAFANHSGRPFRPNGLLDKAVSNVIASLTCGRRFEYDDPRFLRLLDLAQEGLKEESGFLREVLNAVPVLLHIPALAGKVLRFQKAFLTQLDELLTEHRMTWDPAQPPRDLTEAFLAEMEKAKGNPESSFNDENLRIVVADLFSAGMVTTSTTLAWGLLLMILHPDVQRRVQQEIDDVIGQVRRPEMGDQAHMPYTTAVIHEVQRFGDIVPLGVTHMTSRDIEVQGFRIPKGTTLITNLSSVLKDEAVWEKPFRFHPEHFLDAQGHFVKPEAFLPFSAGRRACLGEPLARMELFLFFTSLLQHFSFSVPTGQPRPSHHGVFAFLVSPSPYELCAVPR

Row | SMILES | IC50 [1] [µM] | EC50 [2] [nM] | Activity [3] [%] | IC50 [4] [µM] | other results
1 | CCC[C@@H](C(=O)Nc1ccc(C[C@@H]2CC[C@H]([C@H](O)c3ccccc3)N2)cc1)c1csc(N)n1 | > 20 | 0.88 | 66 | > 20 | 
2 | O=C(Nc1ccc(C[C@@H]2CC[C@H]([C@H](O)c3cccnc3)N2)cc1)[C@@H]1CCc2sc(-c3ccc(F)cc3)nc21 | 13.3 | 8.78 | 15 | 2.47 | 
3 | CC[C@@H](C(=O)Nc1ccc(C[C@@H]2CC[C@H]([C@H](O)c3ccccc3)N2)cc1)c1csc(N)n1 | > 20 | 0.83 | 85 | > 20 | 
4 | Nc1nc2c(s1)CC[C@H]2C(=O)Nc1ccc(C[C@@H]2CC[C@H]([C@H](O)c3cccc(F)c3)N2)cc1 | > 20 | 0.04 | 94 | > 20 | IC50 [5]: 4 µM
5 | C[C@@H](C(=O)Nc1ccc(C[C@@H]2CC[C@H]([C@H](O)c3ccccc3)N2)cc1)c1csc(N)n1 | > 20 | 0.18 | 84 | > 20 | 
6 | O=C(Nc1ccc(C[C@@H]2CC[C@H]([C@H](O)c3ccccc3)N2)cc1)[C@@H]1CCc2sc(-c3ccc(F)cc3)nc21 | 4.33 | 186 | 76 | 2.51 | 
7 | Nc1nc2c(s1)CC[C@@H]2C(=O)Nc1ccc(C[C@@H]2CC[C@H]([C@H](O)c3ccccc3)N2)cc1 | > 20 | 44.2 | 91 | > 20 | 
8 | CCc1nc2c(s1)CC[C@H]2C(=O)Nc1ccc(C[C@@H]2CC[C@H]([C@H](O)c3ccccc3)N2)cc1 | > 20 | 1.95 | 37 | > 20 | 
9 | Cc1nc2c(s1)CC[C@H]2C(=O)Nc1ccc(C[C@@H]2CC[C@H]([C@H](O)c3ccccc3)N2)cc1 | > 20 | 0.48 | 96 | > 20 | bioavailability [6]: 6%; clearance [7]: 5.22 L/h/kg; Papp [8]: 260 nm/s; CLint scaled [9]: 8.1 L/h/kg; half-life [10]: 1 h; fraction unbound [11]: 0.05
10 | Nc1nc2c(s1)CCC[C@H]2C(=O)Nc1ccc(C[C@@H]2CC[C@H]([C@H](O)c3ccccc3)N2)cc1 | > 20 | 0.21 | 103 | > 20 | bioavailability [6]: 0%; clearance [7]: 11.1 L/h/kg; Papp [8]: 50 nm/s; CLint scaled [9]: 3.78 L/h/kg; half-life [10]: 3 h; fraction unbound [11]: 0.14
11 | CC(C)[C@@H](C(=O)Nc1ccc(C[C@@H]2CC[C@H]([C@H](O)c3ccccc3)N2)cc1)c1csc(N)n1 | > 20 | 1.6 | 85 | > 20 | 
12 | C[C@H](C(=O)Nc1ccc(C[C@@H]2CC[C@H]([C@H](O)c3ccccc3)N2)cc1)c1csc(N)n1 | > 20 | 0.67 | 85 | > 20 | 
13 | C[C@@H](C(=O)Nc1ccc(C[C@@H]2CC[C@H]([C@H](O)c3cccnc3)N2)cc1)n1cccn1 | > 20 | 16.7 | 102 | > 20 | bioavailability [6]: 29%; clearance [7]: 2.04 L/h/kg; half-life [10]: 2 h
14 | Nc1nc2c(s1)CC[C@H]2C(=O)Nc1ccc(C[C@@H]2CC[C@H]([C@H](O)c3ccc(F)cc3)N2)cc1 | > 20 | 0.13 | 72 | > 20 | IC50 [5]: 5.6 µM
15 | CCc1nc2c(s1)CC[C@H]2C(=O)Nc1ccc(C[C@@H]2CC[C@H]([C@H](O)c3cccnc3)N2)cc1 | > 20 | 13.6 | 49 | > 20 | 
16 | O=C(Nc1ccc(C[C@@H]2CC[C@H]([C@H](O)c3cccnc3)N2)cc1)[C@@H]1CCc2sc(C3CC3)nc21 | > 20 | 12.4 | 43 | > 20 | 
17 | O=C(Nc1ccc(C[C@@H]2CC[C@H]([C@H](O)c3ccccc3)N2)cc1)[C@@H]1CCc2scnc21 | > 20 | 0.64 | 101 | > 20 | bioavailability [6]: 12%; clearance [7]: 4.8 L/h/kg; Papp [8]: 240 nm/s; CLint scaled [9]: 4.08 L/h/kg; half-life [10]: 1 h; fraction unbound [11]: 0.1
18 | Nc1nc2c(s1)CC[C@H]2C(=O)Nc1ccc(C[C@@H]2CC[C@H]([C@H](O)c3cccc(Cl)c3)N2)cc1 | > 20 | 0.15 | 93 | 8.45 | 
19 | Nc1nc2c(s1)CCCC[C@H]2C(=O)Nc1ccc(C[C@@H]2CC[C@H]([C@H](O)c3ccccc3)N2)cc1 | > 20 | 1.86 | 70 | > 20 | 
20 | Nc1nc(CC(=O)Nc2ccc(C[C@@H]3CCC([C@H](O)c4ccccc4)N3)cc2)cs1 (single isomer, unassigned) | > 20 |  | 92 | > 20 | clearance [7]: 0.66 L/h/kg; IC50 (Cytochrome P450 2D6): 2.2 µM; IC50 [12]: > 30 µM; Papp [8]: 50 nm/s; IC50 (Cytochrome P450 3A4): > 100 µM; CLint scaled [9]: 2.28 L/h/kg; half-life [10]: 8 h; IC50 [13]: 1.61 µM; fraction unbound [11]: 0.06; IC50 (Cytochrome P450 2C9): > 100 µM; IC50 [14]: 8.2 µM
21 | O=C(Cn1cccn1)Nc1ccc(C[C@@H]2CC[C@H]([C@H](O)c3cccnc3)N2)cc1 | > 20 | 76.7 | 72 | > 20 | 
